Measurements as given in paper PMC12673082 (Nature Communications, 2025).
In brackets after ≈: the same amount, converted by molar mass. Several values for one entry are separate records, joined by “and”; a condition that tells them apart may be missing. Equal values may be shown once.

Experiments:
hP2X7 = target: T1, hP2X7 (Homo sapiens, UniProt Q99572); experiment: Whole-cell patch clamp, ATP-evoked current, transfected HEK293; type: cell-based
T1 sequence (Q99572 1-595): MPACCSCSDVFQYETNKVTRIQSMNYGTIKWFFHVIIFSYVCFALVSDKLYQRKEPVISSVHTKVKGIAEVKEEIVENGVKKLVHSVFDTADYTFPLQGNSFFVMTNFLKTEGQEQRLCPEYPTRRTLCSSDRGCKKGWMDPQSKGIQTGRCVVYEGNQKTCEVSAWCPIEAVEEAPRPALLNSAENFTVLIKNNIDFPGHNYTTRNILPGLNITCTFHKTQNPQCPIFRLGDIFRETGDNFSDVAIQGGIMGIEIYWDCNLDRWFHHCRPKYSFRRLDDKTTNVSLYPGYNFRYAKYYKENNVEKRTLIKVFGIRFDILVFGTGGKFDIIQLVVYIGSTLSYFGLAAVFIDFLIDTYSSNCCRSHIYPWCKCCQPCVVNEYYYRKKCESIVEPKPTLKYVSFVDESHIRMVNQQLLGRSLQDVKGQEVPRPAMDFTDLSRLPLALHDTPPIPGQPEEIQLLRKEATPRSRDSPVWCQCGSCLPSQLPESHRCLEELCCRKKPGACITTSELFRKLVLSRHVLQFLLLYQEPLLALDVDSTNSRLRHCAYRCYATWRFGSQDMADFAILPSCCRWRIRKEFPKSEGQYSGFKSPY

pdP2X7 = pdP2X7 (Ailuropoda melanoleuca, UniProt G1M6C4); experiment: as above; type: cell-based, giant panda (Ailuropoda melanoleuca)
pdP2X7, sequence (G1M6C4 2-595): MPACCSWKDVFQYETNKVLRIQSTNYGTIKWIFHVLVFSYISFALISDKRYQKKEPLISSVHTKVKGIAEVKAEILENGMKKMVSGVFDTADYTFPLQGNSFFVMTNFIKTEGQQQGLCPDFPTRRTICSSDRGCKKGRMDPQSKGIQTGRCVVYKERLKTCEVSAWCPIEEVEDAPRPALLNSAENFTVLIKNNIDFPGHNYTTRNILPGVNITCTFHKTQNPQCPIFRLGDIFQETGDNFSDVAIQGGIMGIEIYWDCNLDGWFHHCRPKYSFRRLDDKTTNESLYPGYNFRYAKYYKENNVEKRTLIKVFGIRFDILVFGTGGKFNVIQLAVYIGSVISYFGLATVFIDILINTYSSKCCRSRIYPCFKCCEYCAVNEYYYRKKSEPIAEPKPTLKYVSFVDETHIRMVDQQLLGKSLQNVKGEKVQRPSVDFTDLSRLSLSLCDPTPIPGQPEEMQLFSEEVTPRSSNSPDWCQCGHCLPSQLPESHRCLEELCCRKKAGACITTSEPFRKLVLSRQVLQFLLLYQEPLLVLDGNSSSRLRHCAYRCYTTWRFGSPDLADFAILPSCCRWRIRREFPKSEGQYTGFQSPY

rP2X7 = target: T2, rP2X7 (Rattus norvegicus, UniProt Q64663); experiment: as above; type: cell-based; conditions: HEK293, read-out: inhibition rate
T2 sequence (Q64663 1-595): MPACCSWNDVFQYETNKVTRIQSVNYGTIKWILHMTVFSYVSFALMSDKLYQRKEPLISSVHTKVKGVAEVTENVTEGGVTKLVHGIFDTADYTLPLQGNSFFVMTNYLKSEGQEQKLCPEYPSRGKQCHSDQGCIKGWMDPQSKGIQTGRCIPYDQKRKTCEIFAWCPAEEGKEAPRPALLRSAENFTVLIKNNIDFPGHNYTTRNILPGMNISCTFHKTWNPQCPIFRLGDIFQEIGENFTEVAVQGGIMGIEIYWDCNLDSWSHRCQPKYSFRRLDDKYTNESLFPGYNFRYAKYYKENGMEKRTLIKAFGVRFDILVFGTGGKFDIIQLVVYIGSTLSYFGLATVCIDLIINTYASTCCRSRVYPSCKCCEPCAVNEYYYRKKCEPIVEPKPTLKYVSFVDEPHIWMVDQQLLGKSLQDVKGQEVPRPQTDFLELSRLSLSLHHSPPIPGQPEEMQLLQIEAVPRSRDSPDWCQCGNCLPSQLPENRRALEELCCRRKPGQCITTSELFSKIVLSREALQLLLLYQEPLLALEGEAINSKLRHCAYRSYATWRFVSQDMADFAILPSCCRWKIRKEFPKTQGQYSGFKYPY

hP2X1 = hP2X1 (Homo sapiens, UniProt P51575); experiment: as above; type: cell-based; conditions: HEK293, read-out: inhibition rate
hP2X1, sequence (P51575 whole entry): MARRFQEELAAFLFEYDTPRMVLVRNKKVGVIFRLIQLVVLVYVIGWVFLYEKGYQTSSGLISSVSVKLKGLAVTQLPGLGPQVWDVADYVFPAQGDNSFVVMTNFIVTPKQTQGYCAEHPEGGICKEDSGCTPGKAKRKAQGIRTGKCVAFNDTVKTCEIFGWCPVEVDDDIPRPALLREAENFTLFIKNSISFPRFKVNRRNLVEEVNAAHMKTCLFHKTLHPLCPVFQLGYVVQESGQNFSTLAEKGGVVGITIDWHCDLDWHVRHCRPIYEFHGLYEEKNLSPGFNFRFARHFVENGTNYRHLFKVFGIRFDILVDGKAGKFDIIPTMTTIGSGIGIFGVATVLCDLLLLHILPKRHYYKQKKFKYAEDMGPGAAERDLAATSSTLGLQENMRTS

hP2X4 = hP2X4 (Homo sapiens, UniProt Q99571); experiment: Nystatin-perforated patch recording, ATP-evoked current, HEK293; type: cell-based; conditions: HEK293, read-out: inhibition rate
hP2X4, sequence (Q99571 whole entry): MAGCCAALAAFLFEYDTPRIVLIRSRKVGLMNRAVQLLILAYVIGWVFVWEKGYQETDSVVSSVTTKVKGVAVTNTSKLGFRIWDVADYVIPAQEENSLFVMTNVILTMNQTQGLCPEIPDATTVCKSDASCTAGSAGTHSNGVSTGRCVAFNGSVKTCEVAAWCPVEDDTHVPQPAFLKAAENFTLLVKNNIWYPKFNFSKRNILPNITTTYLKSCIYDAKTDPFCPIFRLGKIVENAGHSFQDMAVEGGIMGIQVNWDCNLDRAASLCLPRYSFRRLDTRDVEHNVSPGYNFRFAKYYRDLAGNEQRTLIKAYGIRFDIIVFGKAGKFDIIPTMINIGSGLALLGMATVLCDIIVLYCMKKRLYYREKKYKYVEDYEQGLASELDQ

mP2X7 A312V = target: T3, mP2X7 A312V (Mus musculus, UniProt Q9Z1M0, A312V); experiment: Whole-cell patch clamp, mP2X7 mutant; type: cell-based
T3 sequence (Q9Z1M0 1-595 A312V): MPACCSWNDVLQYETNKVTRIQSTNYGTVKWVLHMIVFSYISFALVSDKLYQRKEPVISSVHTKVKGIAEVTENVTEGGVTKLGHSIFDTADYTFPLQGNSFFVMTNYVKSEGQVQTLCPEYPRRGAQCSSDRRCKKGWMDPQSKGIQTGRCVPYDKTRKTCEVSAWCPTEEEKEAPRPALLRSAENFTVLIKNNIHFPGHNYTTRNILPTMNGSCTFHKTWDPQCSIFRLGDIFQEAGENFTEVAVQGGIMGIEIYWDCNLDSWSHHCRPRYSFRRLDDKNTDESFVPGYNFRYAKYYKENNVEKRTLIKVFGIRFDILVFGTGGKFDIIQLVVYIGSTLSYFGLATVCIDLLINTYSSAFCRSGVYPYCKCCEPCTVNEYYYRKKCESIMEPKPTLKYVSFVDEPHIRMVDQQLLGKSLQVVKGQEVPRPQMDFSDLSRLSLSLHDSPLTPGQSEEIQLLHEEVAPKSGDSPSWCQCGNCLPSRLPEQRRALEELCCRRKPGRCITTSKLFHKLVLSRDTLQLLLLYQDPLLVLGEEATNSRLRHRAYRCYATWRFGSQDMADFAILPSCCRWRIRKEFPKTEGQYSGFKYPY

pdP2X7 Y295A = experiment: Whole-cell patch clamp, pdP2X7 mutant; type: cell-based, giant panda; conditions: pd7Y295A, 30 μM
P2rx7+/+ mice = experiment: Murine full-thickness wound infection model; type: in vivo, mouse; conditions: 7.5 mg/ml, 50 μL s.c. twice daily, 7 days, vs control solvent
Method in brief: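 WT C57BL/6J mice (8–10 weeks) were anesthetized, their backs shaved and iodine-disinfected, and a 6 mm punch wound made. 20 μL S. aureus (1×10^7 CFU/ml, saline-washed) was applied to the wound. After 24 h of infection, mice were randomized to test compound (7.5 mg/ml, 50 μL) or vehicle (20% sulfobutylether-β-cyclodextrin in saline), given s.c. around the wound twice daily for 7 days. Wound area was imaged daily and quantified. Data are mean ± SEM.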

[1] = Maximal soluble concentration in recording solution; type: physicochemical
pdP2X7 Y298F = pdP2X7 Y298F (Ailuropoda melanoleuca, UniProt G1M6C4, Y299F); conditions: pd7 Y298F, 10 μM
pdP2X7 Y298F, sequence (G1M6C4 2-606 Y299F): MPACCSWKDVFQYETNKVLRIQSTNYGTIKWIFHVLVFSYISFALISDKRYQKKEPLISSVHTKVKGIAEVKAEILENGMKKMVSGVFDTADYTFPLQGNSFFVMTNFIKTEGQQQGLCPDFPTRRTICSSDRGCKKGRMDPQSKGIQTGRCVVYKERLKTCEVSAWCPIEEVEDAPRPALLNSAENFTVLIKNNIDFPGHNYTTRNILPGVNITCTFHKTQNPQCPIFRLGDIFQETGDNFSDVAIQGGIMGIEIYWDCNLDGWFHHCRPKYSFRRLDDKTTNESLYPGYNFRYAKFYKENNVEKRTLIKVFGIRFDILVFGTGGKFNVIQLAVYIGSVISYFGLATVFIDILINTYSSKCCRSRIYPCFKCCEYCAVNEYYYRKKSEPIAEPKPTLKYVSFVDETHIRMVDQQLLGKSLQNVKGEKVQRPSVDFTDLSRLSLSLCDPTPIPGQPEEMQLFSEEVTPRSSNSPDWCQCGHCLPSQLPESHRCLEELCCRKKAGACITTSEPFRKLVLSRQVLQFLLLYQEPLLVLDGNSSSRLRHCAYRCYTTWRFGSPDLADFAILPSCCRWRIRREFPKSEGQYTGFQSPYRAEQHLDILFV

pdP2X7 P96G = pdP2X7 P96G (Ailuropoda melanoleuca, UniProt G1M6C4, P97G); experiment: cell-based
pdP2X7 P96G, sequence (G1M6C4 2-595 P97G): as the sequence (G1M6C4 2-595) above, with P96G counted along it

pdP2X7 M105F = pdP2X7 M105F (Ailuropoda melanoleuca, UniProt G1M6C4, M106F); experiment: cell-based
pdP2X7 M105F, sequence (G1M6C4 2-595 M106F): as the sequence (G1M6C4 2-595) above, with M105F counted along it

With `C=CC[C@@H]1c2ccc(OC)c(OC)c2CN2CCc3cc4c(cc3[C@H]12)OCO4` [PSFL1191, (13R,13aS)-13-allyl-9,10-dimethoxy-5,8,13,13a-tetrahydro-6H-1,3dioxolo[4,5-g]isoquinolino[3,2-a]isoquinoline] the IC50 (hP2X7) was 0.248 ± 0.017 µM, the “fold difference in affinity for hP2X7 between PSFL1191 and PSFL1190” value (hP2X7) was ~50 fold and > 50 fold and the IC50 (pdP2X7) was 0.754 ± 0.018 µM. For the same compound, the “apparent affinity, times lower than that of JNJ-54175446” value (pdP2X7; pdP2X7) was 10-20 times, the inhibition at 30 µM (rP2X7) was 4.94 ± 1.43% and the inhibition at 30 µM (hP2X1) was -8.35 ± 4.49%. For the same compound, the inhibition at 30 µM (hP2X4) was -17.6 ± 9%, the IC50 (mP2X7 A312V) was 0.908 ± 0.026 µM and the “fold increase of inhibition compared to m7WT” value (mP2X7 A312V; mP2X7 A312V, 1 μM) was ~ 21 fold and 21 fold. For the same compound, the inhibition rate (pdP2X7 Y295A) was ≤ 50%, the “wound healing (wound area)” value (P2rx7+/+ mice) was “did not influence the wound healing rate” and the solubility [1] was 30 µM (≈ 11.4 µg/mL). For the same compound, the “inhibitory effect on ATP (1 mM)-induced activation (inhibition ratio)” value (pdP2X7 Y298F) was “significantly attenuated”, the IC50 (pdP2X7 P96G) was 8.06 µM and the IC50 (pdP2X7 M105F) was 2.06 µM.
